# Measurements published in ChEMBL document CHEMBL4251609, “Substrate-derived triazolo- and azapeptides as inhibitors of cathepsins K and S” (Eur J Med Chem, 2018).
# Active and inactive are the calls of the source. The rule behind the calls is not given here. Starred links: 1 amine or outer side, 2 acyl side, 3 side chain; linkers in the order of their positions; H or OH if unused. Non-standard residues stand in square brackets, D forms with d. Residues, ends and D or L forms follow the SMILES beside them. Tyr(3-NO2) = N[C@@H](Cc1ccc(O)c([N+](=O)[O-])c1)C(=O)O; X1 = O=C([C@H](Cc1ccccc1)n1cc(CN[*:1])nn1)[*:2]; 4Abz = Nc1ccc(C(=O)O)cc1
# Legend:
# [1] = molecular target: Cathepsin S (Mus musculus) (UniProt O70370); assay: Inhibition of cathepsin S in C57/Bl6 mouse spleen lysate using Z-Val-Leu-Arg-AMC as substrate at 100 uM preincubated for 30 mins followed by substrate addition; assay type: subcellular
# [2] = molecular target: Cathepsin B (Mus musculus) (UniProt P10605); assay: Inhibition of cathepsin B in C57/Bl6 mouse spleen lysate using Z-Arg-Arg-AMC as substrate at 100 uM preincubated for 30 mins followed by substrate addition; assay type: subcellular
# [3] = molecular target: T1, Cathepsin K (Homo sapiens) (UniProt P43235); assay: Inhibition of human cathepsin K […] activity assessed as normalized bradykinin equivalents ratio at 1 uM pre-incubated for 15 mins before bradykinin substrate addition by competitive enzyme immunoassay (reference value: <0.5%); parameters: scale not given: the % may be the effect or the level left
# T1 sequence (whole entry): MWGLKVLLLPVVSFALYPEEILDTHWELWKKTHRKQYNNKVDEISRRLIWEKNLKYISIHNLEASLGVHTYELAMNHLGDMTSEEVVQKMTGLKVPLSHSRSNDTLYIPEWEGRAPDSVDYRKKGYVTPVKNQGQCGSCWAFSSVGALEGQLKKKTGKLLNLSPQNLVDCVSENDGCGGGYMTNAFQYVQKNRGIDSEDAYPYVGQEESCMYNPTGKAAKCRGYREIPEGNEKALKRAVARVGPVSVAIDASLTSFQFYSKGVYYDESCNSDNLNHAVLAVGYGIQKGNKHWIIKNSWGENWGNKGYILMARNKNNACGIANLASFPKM
# [4] = molecular target: T1, Cathepsin K (Homo sapiens); assay: Inhibition of human cathepsin K […] activity assessed as normalized bradykinin equivalents ratio at 1 uM pre-incubated for 15 mins before kallidin substrate addition by competitive enzyme immunoassay (reference value: <0.5%); parameters: scale not given: the % may be the effect or the level left
# Trypsin (Homo sapiens) [5] = molecular target: T2, Trypsin (Homo sapiens) (UniProt P07477+P07478+P35030); assay: Inhibition of trypsin (unknown origin) incubated for 30 mins using Abz-Thr-Pro-Arg-Ser-Ala-Leu-Gln-EDDnp substrate; assay type: protein assay
# Homo sapiens = species: Homo sapiens; assay: Inhibition of chymotrypsin (unknown origin) incubated for 30 mins using Abz-Thr-Pro-Phe-Ser-Gly-Gln-EDDnp substrate
# [6] = molecular target: T3, Neutrophil elastase (Homo sapiens) (UniProt P08246); assay: Inhibition of human neutrophil elastase incubated for 30 mins using Abz-Ala-Pro-Glu-Glu-Ile-Met-Arg-Arg-Gln-(3-NO2-Tyr) substrate
# T3 sequence (whole entry): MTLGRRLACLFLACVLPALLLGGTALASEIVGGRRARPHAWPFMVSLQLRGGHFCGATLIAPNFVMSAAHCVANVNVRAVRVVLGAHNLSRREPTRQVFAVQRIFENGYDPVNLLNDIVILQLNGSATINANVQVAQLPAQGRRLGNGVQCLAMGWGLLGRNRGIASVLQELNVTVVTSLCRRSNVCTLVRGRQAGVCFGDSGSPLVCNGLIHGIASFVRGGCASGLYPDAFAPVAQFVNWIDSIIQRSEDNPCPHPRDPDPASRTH
# [7] = molecular target: 72 kDa type IV collagenase (Homo sapiens) (UniProt P08253); assay: Inhibition of human recombinant MMP-2 expressed in CHO cells incubated for 30 mins by Mca-Arg-Pro-Pro-Gly-Phe-Ser-Ala-Phe-Lys(Dnp) substrate; assay type: cell-based
# [8] = molecular target: Cathepsin D (Homo sapiens) (UniProt P07339); assay: Inhibition of human cathepsin D incubated for 30 mins using Mca-Gly-Lys-Pro-Ile-Leu-Phe-Phe-Arg-Leu-Lys(Dnp)-D-Arg-NH2 substrate
# [9] = molecular target: T4, Pro-cathepsin H (Homo sapiens) (UniProt P09668); assay: Inhibition of human cathepsin H using fluorogenic AMC-derived peptide substrate assessed as reduction in residual activity preincubated for 30 mins followed by substrate addition
# T4 sequence (whole entry): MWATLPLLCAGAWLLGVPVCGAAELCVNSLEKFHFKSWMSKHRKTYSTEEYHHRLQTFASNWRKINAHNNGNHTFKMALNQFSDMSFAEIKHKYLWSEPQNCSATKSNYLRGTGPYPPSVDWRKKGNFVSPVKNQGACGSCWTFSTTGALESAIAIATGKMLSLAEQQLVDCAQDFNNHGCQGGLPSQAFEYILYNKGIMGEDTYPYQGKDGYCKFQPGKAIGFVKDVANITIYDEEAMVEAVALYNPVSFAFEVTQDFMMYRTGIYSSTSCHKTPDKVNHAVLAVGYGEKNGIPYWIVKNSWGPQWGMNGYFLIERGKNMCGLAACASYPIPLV
# [10] = molecular target: Cathepsin B (Homo sapiens) (UniProt P07858); assay: Inhibition of human cathepsin B
# [11] = molecular target: T1, Cathepsin K (Homo sapiens); assay: Inhibition of human cathepsin K using fluorogenic AMC-derived peptide substrate assessed as reduction in residual activity preincubated for 30 mins followed by substrate addition
# Procathepsin L [12] = molecular target: T5, Procathepsin L (Homo sapiens, UniProt P07711); assay: Inhibition of human cathepsin L using fluorogenic AMC-derived peptide substrate assessed as reduction in residual activity preincubated for 30 mins followed by substrate addition
# Target sequence in this assay (P07711 114-333 limits assumed): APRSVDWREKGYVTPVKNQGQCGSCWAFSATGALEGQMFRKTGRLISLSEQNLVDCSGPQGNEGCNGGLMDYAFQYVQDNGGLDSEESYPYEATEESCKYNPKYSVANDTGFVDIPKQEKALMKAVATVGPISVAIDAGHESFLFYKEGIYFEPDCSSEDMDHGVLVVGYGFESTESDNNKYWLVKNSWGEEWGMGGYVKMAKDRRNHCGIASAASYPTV
# Cathepsin S [13] = molecular target: T6, Cathepsin S (Homo sapiens, UniProt P25774); assay: Reversible inhibition of human cathepsin S at 600 uM preincubated for 30 mins followed by Biot-(PEG)2-Ahx-LeuValGly-DMK addition measured after 1 hr by chemiluminescence assay
# Target sequence in this assay (P25774 115-331 limits assumed): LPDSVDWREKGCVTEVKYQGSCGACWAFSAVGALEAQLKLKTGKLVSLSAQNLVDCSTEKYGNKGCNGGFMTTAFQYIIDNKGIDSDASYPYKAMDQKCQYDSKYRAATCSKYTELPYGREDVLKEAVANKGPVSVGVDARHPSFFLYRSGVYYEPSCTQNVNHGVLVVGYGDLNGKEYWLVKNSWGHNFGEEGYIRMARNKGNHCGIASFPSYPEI
# Cathepsin S [14] = molecular target: T6, Cathepsin S; assay: (§1) Reversible competitive inhibition of human cathepsin S using fluorogenic AMC-derived peptide substrate assessed as reduction in residual activity at pH 5.5 preincubated for 30 mins followed by substrate addition
# How it was run: (§2)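 Ki values for cathepsin S determined at pH 5.5 and again at pH 7.4, a pH at which this enzyme stays stable and active, to compare the two conditions.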
# Target sequence in this assay (P25774 115-331 limits assumed): as above
# [15] = molecular target: Cathepsin S (Mus musculus) (UniProt O70370); assay: Inhibition of cathepsin S in C57/Bl6 mouse spleen lysate using Z-Val-Leu-Arg-AMC as substrate at 10 uM preincubated for 30 mins followed by substrate addition; assay type: subcellular
# Cathepsin S [16] = molecular target: T6, Cathepsin S; assay: Reversible inhibition of human cathepsin S at 600 uM in presence of excess Z-LR-AMC
# Target sequence in this assay (P25774 115-331 limits assumed): as above
# [17] = molecular target: Cathepsin B (Mus musculus) (UniProt P10605); assay: Inhibition of cathepsin B in C57/Bl6 mouse spleen lysate using Z-Arg-Arg-AMC as substrate at 10 uM preincubated for 30 mins followed by substrate addition; assay type: subcellular
# Cathepsin S [18] = molecular target: T6, Cathepsin S; assay: as §1; how it was run: as §2; remark: listed apart in the source
# Target sequence in this assay (P25774 whole entry): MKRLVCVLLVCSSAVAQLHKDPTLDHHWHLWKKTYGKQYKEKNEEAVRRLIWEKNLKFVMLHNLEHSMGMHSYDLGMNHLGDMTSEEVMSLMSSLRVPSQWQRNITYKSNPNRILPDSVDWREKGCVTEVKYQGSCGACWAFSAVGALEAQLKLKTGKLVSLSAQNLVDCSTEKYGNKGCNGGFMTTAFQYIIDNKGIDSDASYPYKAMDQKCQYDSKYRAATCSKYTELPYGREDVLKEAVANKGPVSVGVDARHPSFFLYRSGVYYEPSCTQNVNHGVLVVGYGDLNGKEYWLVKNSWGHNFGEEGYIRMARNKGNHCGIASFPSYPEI
# Cathepsin S [19] = molecular target: T6, Cathepsin S; assay: Reversible competitive inhibition of human cathepsin S using fluorogenic AMC-derived peptide substrate assessed as reduction in residual activity at pH 7.4 preincubated for 30 mins followed by substrate addition; how it was run: as §2
# Target sequence in this assay (P25774 whole entry): as above
# Cathepsin K = molecular target: T7, Cathepsin K (Homo sapiens, UniProt P43235); assay: Reversible competitive inhibition of human cathepsin K using fluorogenic AMC-derived peptide substrate assessed as reduction in residual activity preincubated for 30 mins followed by substrate addition
# T7 sequence (P43235 whole entry): T1 sequence (whole entry)
# How it was run: (§3)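 Inhibition constants (Ki) determined at pH 5.5, with reversibility and competitive mode also assessed.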
# Procathepsin L [20] = molecular target: T5, Procathepsin L; assay: Reversible competitive inhibition of human cathepsin L using fluorogenic AMC-derived peptide substrate assessed as reduction in residual activity preincubated for 30 mins followed by substrate addition; how it was run: as §3
# Target sequence in this assay (P07711 whole entry): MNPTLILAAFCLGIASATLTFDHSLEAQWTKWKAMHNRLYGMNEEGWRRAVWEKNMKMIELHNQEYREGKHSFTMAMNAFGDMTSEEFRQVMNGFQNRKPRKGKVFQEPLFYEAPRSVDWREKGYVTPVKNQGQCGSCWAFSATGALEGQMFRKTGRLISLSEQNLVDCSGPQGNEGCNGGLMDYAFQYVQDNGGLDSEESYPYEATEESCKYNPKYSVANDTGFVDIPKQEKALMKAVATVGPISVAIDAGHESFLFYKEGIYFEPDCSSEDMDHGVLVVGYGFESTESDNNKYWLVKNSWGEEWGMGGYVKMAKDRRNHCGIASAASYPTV
# Pro-cathepsin H = molecular target: T8, Pro-cathepsin H (Homo sapiens, UniProt P09668); assay: Reversible competitive inhibition of human cathepsin H using fluorogenic AMC-derived peptide substrate assessed as reduction in residual activity preincubated for 30 mins followed by substrate addition
# T8 sequence (P09668 whole entry): T4 sequence (whole entry)
# Cathepsin S [21] = molecular target: T6, Cathepsin S; assay: Inhibition of human cathepsin S using fluorogenic AMC-derived peptide substrate assessed as reduction in residual activity preincubated for 30 mins followed by substrate addition
# Target sequence in this assay (P25774 115-331 limits assumed): as the sequence (P25774 115-331 limits assumed) above
# Trypsin (Homo sapiens) [22] = molecular target: T2, Trypsin (Homo sapiens); assay: Substrate activity of trypsin (unknown origin) assessed as compound hydrolysis; assay type: protein assay
# How it was run: (§4)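 Compound was incubated with each protease and the incubation mixtures were analysed by RP-HPLC for proteolytic degradation of the compound.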
# [23] = molecular target: Cathepsin B (Homo sapiens) (UniProt P07858); assay: Substrate activity of human cathepsin B assessed as compound hydrolysis; how it was run: as §4
# Cathepsin S [24] = molecular target: T6, Cathepsin S; assay: Reversible inhibition of human cathepsin S at 20 uM preincubated for 30 mins followed by Biot-(PEG)2-Ahx-LeuValGly-DMK addition measured after 1 hr by chemiluminescence assay
# Target sequence in this assay (P25774 115-331 limits assumed): as above
# Cathepsin S [25] = molecular target: T6, Cathepsin S; assay: Reversible inhibition of human cathepsin S at 20 uM in presence of excess Z-LR-AMC
# Target sequence in this assay (P25774 115-331 limits assumed): as above
# [26] = molecular target: T1, Cathepsin K (Homo sapiens); assay: Inhibition of human cathepsin K […] activity at 3 uM pre-incubated for 30 mins before bradykinin substrate addition by reverse-phase chromatography
# [27] = molecular target: T1, Cathepsin K (Homo sapiens); assay: Inhibition of human cathepsin K […] activity at 100 nM pre-incubated for 30 mins before bradykinin substrate addition by reverse-phase chromatography
# [28] = molecular target: T1, Cathepsin K (Homo sapiens); assay: Inhibition of human cathepsin K […] activity at 3 uM pre-incubated for 30 mins before Abz-Arg-Pro-Pro-Gly-Phe-Ser-Pro-Phe-Arg-(3-NO2-Tyr) substrate addition by reverse-phase chromatography
# [29] = molecular target: T1, Cathepsin K (Homo sapiens); assay: Inhibition of human cathepsin K […] activity at 100 nM pre-incubated for 30 mins before Abz-Arg-Pro-Pro-Gly-Phe-Ser-Pro-Phe-Arg-(3-NO2-Tyr) substrate addition by reverse-phase chromatography
# [30] = molecular target: T1, Cathepsin K (Homo sapiens); assay: Inhibition of human cathepsin K […] activity assessed as normalized bradykinin equivalents ratio at 5 uM pre-incubated for 15 mins before bradykinin substrate addition by competitive enzyme immunoassay (reference value: <0.5%); parameters: scale not given: the % may be the effect or the level left
# [31] = molecular target: T1, Cathepsin K (Homo sapiens); assay: Inhibition of human cathepsin K […] activity assessed as normalized bradykinin equivalents ratio at 5 uM pre-incubated for 15 mins before kallidin substrate addition by competitive enzyme immunoassay (reference value: <0.5%); parameters: scale not given: the % may be the effect or the level left
# Sequence of 72 kDa type IV collagenase (Homo sapiens) (P08253 110-660 limits assumed): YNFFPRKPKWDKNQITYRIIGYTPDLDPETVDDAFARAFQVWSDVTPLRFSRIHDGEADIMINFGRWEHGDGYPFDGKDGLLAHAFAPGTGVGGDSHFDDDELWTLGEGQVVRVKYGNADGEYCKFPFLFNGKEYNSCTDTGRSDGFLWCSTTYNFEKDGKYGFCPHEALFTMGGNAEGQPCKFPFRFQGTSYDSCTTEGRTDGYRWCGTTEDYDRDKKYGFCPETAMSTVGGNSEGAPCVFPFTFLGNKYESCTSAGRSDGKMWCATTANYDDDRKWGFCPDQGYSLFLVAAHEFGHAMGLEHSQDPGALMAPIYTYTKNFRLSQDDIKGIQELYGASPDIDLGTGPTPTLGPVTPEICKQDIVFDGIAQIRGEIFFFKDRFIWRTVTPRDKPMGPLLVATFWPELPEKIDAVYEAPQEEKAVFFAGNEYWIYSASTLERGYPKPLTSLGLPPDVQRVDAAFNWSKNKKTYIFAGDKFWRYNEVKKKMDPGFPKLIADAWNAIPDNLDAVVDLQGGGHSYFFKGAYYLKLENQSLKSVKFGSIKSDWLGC
# Sequence of Cathepsin D (Homo sapiens) (P07339 65-162 limits assumed): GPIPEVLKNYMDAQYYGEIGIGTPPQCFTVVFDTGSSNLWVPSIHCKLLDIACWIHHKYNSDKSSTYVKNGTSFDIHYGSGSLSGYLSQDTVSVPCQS
# Sequence of Cathepsin D (Homo sapiens) (P07339 169-412 limits assumed): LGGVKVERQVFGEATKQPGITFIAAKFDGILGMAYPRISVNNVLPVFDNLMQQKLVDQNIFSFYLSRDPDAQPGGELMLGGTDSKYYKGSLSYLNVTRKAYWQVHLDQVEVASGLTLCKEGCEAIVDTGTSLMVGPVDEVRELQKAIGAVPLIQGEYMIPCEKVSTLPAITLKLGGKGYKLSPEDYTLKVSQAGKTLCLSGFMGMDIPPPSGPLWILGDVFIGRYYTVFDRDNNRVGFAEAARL
# Sequence of Cathepsin B (Mus musculus) (P10605 80-333 limits assumed): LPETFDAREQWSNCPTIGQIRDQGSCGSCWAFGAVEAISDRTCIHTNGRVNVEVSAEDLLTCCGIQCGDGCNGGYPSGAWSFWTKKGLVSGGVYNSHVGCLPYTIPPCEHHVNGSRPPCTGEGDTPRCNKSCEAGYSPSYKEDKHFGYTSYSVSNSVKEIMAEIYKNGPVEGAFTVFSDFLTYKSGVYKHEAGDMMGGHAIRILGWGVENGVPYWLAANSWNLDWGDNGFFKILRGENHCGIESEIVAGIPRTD
structure (smiles),measurement,setting,value
CC(C)C[C@H](NC(=O)[C@@H]1O[C@H]1C(=O)O)C(=O)NCCCCN=C(N)N,inhibition,[1],Active
same,inhibition,[2],Active
same,Activity,[3],100%
same,Activity,[4],100%
CSCC[C@H](NC(=O)[C@@H]1CCCN1C(=O)[C@H](Cc1c[nH]cn1)NC(=O)[C@H](Cc1c[nH]c2ccccc12)NC(=O)[C@H](CCCNC(=N)N)NC(=O)CNC(C)=O)C(=O)NNC(=O)N[C@@H](C)C(=O)N1CCC[C@H]1C(=O)N[C@@H](Cc1c[nH]c2ccccc12)C(=O)N[C@@H](CCC(=O)O)C(=O)N[C@H](C)C(=O)N[C@H](CCCNC(=N)N)C(N)=O,inhibition,Trypsin (Homo sapiens) [5],inactive
same,inhibition,Homo sapiens,inactive
same,inhibition,[6],inactive
same,inhibition,[7],inactive
same,inhibition,[8],inactive
same,inhibition,[9],Active
same,inhibition,[10],Active
same,inhibition,[11],Active
same,inhibition,Procathepsin L [12],Active
same,inhibition,Cathepsin S [13],Active
same,inhibition,Cathepsin S [14],Active
same,inhibition,[15],Active
same,inhibition,Cathepsin S [16],inactive
same,inhibition,[17],inactive
same,Ki,Cathepsin S [18]; read-out: Ki,26 nM
same,Ki,Cathepsin S [19]; read-out: Ki,17 nM
same,Ki,Cathepsin K,3 nM
same,Ki,Procathepsin L [20],5 nM
same,Ki,Pro-cathepsin H; read-out: Ki,7000 nM
same,inhibition,Cathepsin S [21],Active
N=C(N)NCCC[C@H](NC(=O)[C@H](Cc1ccccc1)NC(=O)[C@@H]1CCCN1C(=O)[C@H](CO)NC(=O)[C@H](Cc1ccccc1)n1cc(CNC(=O)[C@@H]2CCCN2C(=O)[C@@H]2CCCN2C(=O)[C@H](CCCNC(=N)N)NC(=O)c2ccc(N)cc2)nn1)C(=O)N[C@@H](Cc1ccc(O)c([N+](=O)[O-])c1)C(N)=O (H-[4Abz]RPP[X1]SPFR[Tyr(3-NO2)]-NH2),inhibition,Trypsin (Homo sapiens) [5],inactive
same,inhibition,Homo sapiens,inactive
same,inhibition,[6],inactive
same,inhibition,[7],inactive
same,inhibition,[8],inactive
same,inhibition,[9],inactive
same,inhibition,[10],inactive
same,Activity,Trypsin (Homo sapiens) [22],Active
same,Activity,[23],Active
same,inhibition,Cathepsin S [24],Active
same,inhibition,Cathepsin S [25],inactive
same,inhibition,[26],Active
same,inhibition,[27],Active
same,inhibition,[28],Active
same,inhibition,[29],Active
same,Activity,[30],100%
same,Activity,[31],100%
same,Ki,Cathepsin S [18],Not Active
same,Ki,Cathepsin S [19],Not Active
same,Ki,Cathepsin K,800 nM
same,Ki,Procathepsin L [20],22000 nM
same,Ki,Pro-cathepsin H,Not Active
